{"source": "PubChem BioAssay AID1800", "about": "(The Scripps Research Institute Molecular Screening Center, 2009)", "note": "Out of some 290,000 compounds screened, about 1,600 (0.55%) were called active. This is one part of a sample in which actives are shown more often than they occur.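 Rule for the calls: active = inhibition above the mean of all tested compounds plus 3 SD, set per campaign (cut at about 35% in these data); inactive = the rest.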"}
{"test_system": "Hepatitis C virus NS3 helicase", "assay": "inhibitors of HCV NS3 helicase, primary screen, biochemical, Cy5 molecular beacon fluorescence (AID 1800);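 note: 0% = DMSO wells and 100% = thioflavine S control wells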", "conditions": "NS3 helicase DNA unwinding, at 10.9 µM, active compounds read high", "in_short": "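Assay system: hepatitis C virus NS3 helicase domain fragment enzyme. Also added: annealed dual-labelled DNA beacon duplex, ATP-started. Timing: 1 h reaction at 25 °C, ATP-initiated. Technique: Cy5 fluorescence at 0 and 60 min, beacon hairpin quenching. Evaluation: % inhibition of unwinding. Replication: one well per compound.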"}
{"molecule": "Fc1cccc(Cl)c1CSc1ccc(-c2ccco2)nn1", "inhibition": "5.94% (inactive)"}
{"molecule": "COc1ccc(NC(=O)CCN2C(=O)/C(=C/c3ccc4c(c3)OCO4)SC2=S)cc1", "inhibition": "-4.44% (inactive)"}
{"molecule": "CC(=O)O[C@H]1c2ccccc2-c2ccccc2[C@@H]1OC(C)=O", "inhibition": "13.1% (inactive)"}
{"molecule": "Cc1cs/c(=N\\N=C\\c2ccc(O)cc2)n1Cc1ccco1", "inhibition": "3.43% (inactive)"}
{"molecule": "CCOC(=O)C1=C(O)/C(=C/c2ccc(OCC(=O)Nc3ccc(C)cc3)cc2)N=C1C", "inhibition": "8.39% (inactive)"}
{"molecule": "Cc1nn(CC(=O)Nc2ccc(F)cc2)c(=O)c2ccccc12", "inhibition": "17.6% (inactive)"}
{"molecule": "CCOC(=O)C1Sc2[nH]c(=O)sc2C(c2ccc(Cl)cc2)C1C(=O)OCC", "note": "(stereo not given)", "inhibition": "17.4% (inactive)"}
{"molecule": "Cc1cc(N2C(=O)C(O)=C(C(=O)c3ccc(C)o3)C2c2ccc(OCc3ccccc3)cc2)no1", "note": "(stereo not given)", "inhibition": "87.7% (active)"}
{"molecule": "CCSc1nc2sc3c(c2c(=O)n1-c1ccc(C)cc1)CCN(C)C3", "inhibition": "-28.2% (inactive)"}
{"molecule": "Cc1ccc(C)c(-n2c(SCC(=O)O)nc3sc4c(c3c2=O)CCCC4)c1", "inhibition": "37.1% (active)"}
{"molecule": "O=c1c(-c2ccccc2Cl)c[nH]n1-c1ccccc1", "inhibition": "3.07% (inactive)"}
{"molecule": "CSc1nc2ccccc2c(=O)n1Cc1ccc(F)cc1", "inhibition": "-9.76% (inactive)"}
{"molecule": "COCn1c(C(O)c2ccccc2)cc2ccccc21", "note": "(stereo not given)", "inhibition": "-4.17% (inactive)"}
{"molecule": "CCc1ccc(NC(=O)CS(=O)CC(=O)N2CCN(c3ccccc3F)CC2)cc1", "note": "(stereo not given)", "inhibition": "8.61% (inactive)"}
{"molecule": "CC(C)(C)NC(=O)CSc1nnc(NC(=O)CCc2ccccc2)s1", "inhibition": "-6.73% (inactive)"}
{"molecule": "O=C(CCCN1C(=O)/C(=C/c2ccco2)SC1=S)Nc1ccccc1", "inhibition": "34.7% (inactive)"}
{"molecule": "O=[N+]([O-])c1cc(Cl)cc(/C=N/NC(=S)Nc2cc(S(=O)(=O)N3CCOCC3)ccc2Cl)c1O", "inhibition": "40.4% (active)"}
{"molecule": "C/C(=C\\c1ccco1)C1Nc2cccc3cccc(c23)N1", "inhibition": "15% (inactive)"}
{"molecule": "O=C(C1=C(O)C(=O)N(Cc2ccccc2)C1c1ccco1)c1ccco1", "note": "(stereo not given)", "inhibition": "17.3% (inactive)"}
{"molecule": "Cc1ccc(S(=O)(=O)NCCC(=O)Nc2cccc(S(N)(=O)=O)c2)cc1C", "inhibition": "-12.2% (inactive)"}
{"molecule": "CCOc1ccc(S(=O)(=O)N2CCC(C(=O)NCc3ccccn3)CC2)cc1Cl", "inhibition": "4.14% (inactive)"}
{"molecule": "CC(=O)c1cccc(NC(=S)N2CCN(S(C)(=O)=O)CC2)c1", "inhibition": "-3.09% (inactive)"}
{"molecule": "COc1ccc(/C=N/OCc2ccccc2C#N)c(OC)c1", "inhibition": "-11.6% (inactive)"}
{"molecule": "COc1ccc(/C=C/C(=O)c2ccc(OC)cc2O)cc1", "inhibition": "-6.12% (inactive)"}
{"molecule": "Cc1ccccc1CCNC(=O)C1CCC(=O)N(Cc2ccc(Cl)cc2)C1", "note": "(stereo not given)", "inhibition": "-13.2% (inactive)"}
{"molecule": "COc1ccc(S(=O)(=O)N2CCSCC2)cc1", "inhibition": "9.62% (inactive)"}
{"molecule": "COCC(C)n1c(C)cc(C(=O)COc2ccc(C)nc2[N+](=O)[O-])c1C", "note": "(stereo not given)", "inhibition": "2.44% (inactive)"}
{"molecule": "COc1ccc(OC)c(-n2nnnc2SCC(=O)Nc2cc(C)ccc2OC)c1", "inhibition": "-1.59% (inactive)"}
{"molecule": "O=c1c2c(-c3ccccc3)ccnc2[nH]n1-c1ccccc1", "inhibition": "47.7% (active)"}
{"molecule": "O=C1NN(c2ccccc2)C(=O)/C1=C/c1ccc(-c2cccc(C(=O)O)c2)o1", "inhibition": "54.3% (active)"}
{"molecule": "Cc1ccc(N=Cc2c(O)cc(C)oc2=O)c(C)c1", "inhibition": "-4.71% (inactive)"}
{"molecule": "O=S(=O)(NCc1ccc(Cl)cc1Cl)c1cccs1", "inhibition": "7.61% (inactive)"}
{"molecule": "COc1ccccc1-n1c(SCC(=O)O)nc2sc3c(c2c1=O)CCC3", "inhibition": "5.31% (inactive)"}
{"molecule": "O=C(N/N=C/c1cc(Cl)cc([N+](=O)[O-])c1O)C(O)(c1ccccc1)c1ccccc1", "inhibition": "24.1% (inactive)"}
{"molecule": "Cc1cc(C)n(CCC(=O)N2CCN(S(=O)(=O)c3ccc(C)c(C)c3)CC2)n1", "inhibition": "-5.54% (inactive)"}
{"molecule": "O=C(CCl)NNc1nc(-c2ccccc2)c2cc(Cl)ccc2n1", "inhibition": "3.47% (inactive)"}
{"molecule": "Cc1ccc(Nc2nnc(SCc3ccccc3)s2)cc1", "inhibition": "-1.63% (inactive)"}
{"molecule": "CC(C)C(=O)Nc1oc(-c2ccccc2)cc1C#N", "inhibition": "2.07% (inactive)"}
{"molecule": "CCc1ccc(NC(=O)Nc2ccncc2)cc1", "inhibition": "-8.08% (inactive)"}
{"molecule": "c1ccc(-c2cc(-c3nnc4sc(-c5ccccn5)nn34)[nH]n2)cc1", "inhibition": "-7.42% (inactive)"}
{"molecule": "Oc1ccc(C2Nc3cccc4cccc(c34)N2)cc1", "inhibition": "9.35% (inactive)"}
{"molecule": "Cc1cc(C)c(OCC(=O)N/N=C/c2ccco2)c(C)c1", "inhibition": "-4.49% (inactive)"}
{"molecule": "COc1cccc(C(=O)CC(=O)C(=O)Nc2ccc([N+](=O)[O-])cc2C)c1", "inhibition": "37.6% (active)"}
{"molecule": "COc1ccc(C(=O)N(C)CC(O)c2ccccc2)cc1OC1CCN(C(C)=O)CC1", "note": "(stereo not given)", "inhibition": "32.3% (inactive)"}
{"molecule": "CS(=O)(=O)c1ccc2c(c1)SC1=NC(=O)/C(=C/c3ccco3)C(=N)N12", "inhibition": "39.8% (active)"}
{"molecule": "O=C(CCCN1C(=O)/C(=C\\c2ccccc2)SC1=S)Nc1ccccc1O", "inhibition": "-2.1% (inactive)"}
{"molecule": "CS/C(=C\\C(=O)c1ccco1)Nc1ccccc1Cl", "inhibition": "64.5% (active)"}
{"molecule": "Cc1ccccc1Nc1nnc(SCC(=O)c2cc3ccccc3o2)s1", "inhibition": "47.4% (active)"}
{"molecule": "CC(=O)Nc1ccc(C(=O)N(C2=NC(C)CS2)c2ccc(Cl)cc2)cc1", "note": "(stereo not given)", "inhibition": "-10.2% (inactive)"}
{"molecule": "O=S(=O)(NC1CC1)c1ccc(Cl)cc1", "inhibition": "4.09% (inactive)"}
{"molecule": "O=C(O)CCCC(=O)N1N=C(c2ccco2)CC1c1ccco1", "note": "(stereo not given)", "inhibition": "1.26% (inactive)"}
{"molecule": "CCNC(=O)CC1C(=O)N(c2ccc(OC)cc2)C(=O)N1CCOC", "note": "(stereo not given)", "inhibition": "1.88% (inactive)"}
{"molecule": "Cc1ccc(-c2nn(-c3ccccc3)cc2/C=N/NC(=O)c2ccc3c(c2)OCO3)cc1", "inhibition": "3.37% (inactive)"}
{"molecule": "C=CCn1c(=NC(=O)c2cccs2)sc2cc(NC(C)=O)ccc21", "inhibition": "-8.84% (inactive)"}
{"molecule": "Nc1ccc2nc3c(=O)[nH]c(=S)[nH]c3nc2c1", "inhibition": "80.4% (active)"}
{"molecule": "CS(=O)(=O)N1CCc2cc(C(=O)Nc3ccccc3Br)ccc21", "inhibition": "5.96% (inactive)"}
{"molecule": "COC(=O)c1cc(S(=O)(=O)N2CCC(C(N)=O)CC2)oc1C", "inhibition": "4.32% (inactive)"}
{"molecule": "CCOc1ccc(N(C(=O)c2snc(C(N)=O)c2N)C(C(=O)NCC2CCCO2)c2c[nH]c3ccccc23)cc1", "note": "(stereo not given)", "inhibition": "-29.3% (inactive)"}
{"molecule": "O=c1[nH]c(SCc2ccccc2)nnc1-c1ccccc1", "inhibition": "35.9% (inactive)"}
{"molecule": "Cc1nnc(SCC(=O)N/N=C/c2cn(-c3ccccc3)nc2-c2ccc(F)cc2)n1-c1ccccc1", "inhibition": "-0.42% (inactive)"}
{"molecule": "O=C(C1=C(O)C(=O)N(Cc2ccccc2)C1c1cccnc1)c1ccco1", "note": "(stereo not given)", "inhibition": "-5.86% (inactive)"}
{"molecule": "O=C1/C(=C\\c2ccsc2)NC(=S)N1c1ccccc1", "inhibition": "11% (inactive)"}
{"molecule": "O=C(Nc1nnc(-c2ccc(F)cc2)s1)c1c(F)cccc1Cl", "inhibition": "-8.63% (inactive)"}
{"molecule": "CCOc1ccc(C2C3=C(CCCC3=O)N(CC(=O)O)C3=C2C(=O)CCC3)cc1", "inhibition": "59.8% (active)"}
{"molecule": "Cc1cc(C(=O)N/N=C/c2ccccc2[N+](=O)[O-])c(C)o1", "inhibition": "5.42% (inactive)"}
{"molecule": "Cc1nc2nc(SCC(=O)NCc3ccco3)nn2c(C)c1Cc1ccccc1", "inhibition": "2.25% (inactive)"}
{"molecule": "COc1cc(/C=C2/C(=O)NN(c3ccc(F)cc3)C2=O)cc([N+](=O)[O-])c1O", "inhibition": "15.7% (inactive)"}
{"molecule": "Cc1nc2ccccc2c(=O)n1NC(=O)c1ccc(Cl)c([N+](=O)[O-])c1", "inhibition": "-12.7% (inactive)"}
{"molecule": "CC(=O)N/N=C/c1cc2c(cc1[N+](=O)[O-])OCO2", "inhibition": "3.66% (inactive)"}
{"molecule": "CC(=O)Oc1cccc(N2C(=O)CC(Nc3ccc(N4CCOCC4)cc3)C2=O)c1", "note": "(stereo not given)", "inhibition": "48.2% (active)"}
{"molecule": "CCOCCCN(C)C1CCN(C(=O)c2oc3ccccc3c2NC(=O)COc2cccc(C)c2)CC1", "inhibition": "-20.2% (inactive)"}
{"molecule": "COc1ccccc1NC(=O)Nc1nnc(Cc2ccc(F)cc2)s1", "inhibition": "-6.22% (inactive)"}
{"molecule": "COc1ccc(CC(=O)N/N=C(\\C)c2ccccn2)cc1", "inhibition": "8.79% (inactive)"}
{"molecule": "CC(=O)N1CCC(C(=O)Nc2nc(-c3ccccc3)ns2)CC1", "inhibition": "1.62% (inactive)"}
{"molecule": "Cc1ccc(C(=O)COC(=O)CCN2C(=O)C3C4CCC(C4)C3C2=O)cc1C", "note": "(stereo not given)", "inhibition": "19.3% (inactive)"}
{"molecule": "Cc1cccc(N2CCN(C(C)C(=O)N3CCc4ccccc43)CC2)c1C", "note": "(stereo not given)", "inhibition": "-14.8% (inactive)"}
{"molecule": "CCC(C)NC(=O)C1c2ccccc2C(=O)N1Cc1ccccc1", "note": "(stereo not given)", "inhibition": "-11.1% (inactive)"}
{"molecule": "Cc1ccc(OCC(=O)c2cc(C)n(Cc3ccco3)c2C)c([N+](=O)[O-])n1", "inhibition": "41.5% (active)"}
{"molecule": "O=C(CCCN1CCc2[nH]c3ccc(F)cc3c2C1)c1ccc(F)cc1", "inhibition": "-45% (inactive)"}
{"molecule": "O=c1[nH]c(/C=C\\c2cccc(C(F)(F)F)c2)nc(O)c1[N+](=O)[O-]", "inhibition": "47.4% (active)"}
{"molecule": "Cc1ccc(-c2ccc(/C=N/NC(=O)CN3CCOCC3)o2)cc1[N+](=O)[O-]", "inhibition": "6.31% (inactive)"}
{"molecule": "COC(=O)CN1C(=O)C(O)=C(C(C)=O)C1c1ccc([N+](=O)[O-])cc1", "note": "(stereo not given)", "inhibition": "-0.09% (inactive)"}
{"molecule": "Cc1ccc(CSCC(N)C(=O)O)cc1", "note": "(stereo not given)", "inhibition": "0.78% (inactive)"}
{"molecule": "Cc1ccc(N2NC(=O)/C(=C/C=C/c3ccco3)C2=O)cc1C", "inhibition": "31.6% (inactive)"}
{"molecule": "COc1ccc(NC(=O)CC2C(=O)NC3CCCCC3N2C(=O)c2ccc(F)cc2)cc1", "note": "(stereo not given)", "inhibition": "-15.6% (inactive)"}
{"molecule": "COc1ccccc1N1CCN(C(=O)CCS(=O)(=O)c2ccc3c(c2)NC(=O)C(C)S3)CC1", "note": "(stereo not given)", "inhibition": "38.1% (active)"}
{"molecule": "Cc1ccc(SC(CC(=O)c2ccc(C(C)(C)C)cc2)C(=O)O)cc1", "note": "(stereo not given)", "inhibition": "44.4% (active)"}
{"molecule": "CCOc1ccc(CN2CCN(Cc3c[nH]c4ccccc34)CC2)cc1", "inhibition": "-65.4% (inactive)"}
{"molecule": "CCCn1cc(S(=O)(=O)c2ccc(C)cc2)c(=O)c2cc(OCC)ccc21", "inhibition": "-5.21% (inactive)"}
{"molecule": "COC(=O)c1c(C)[nH]c(C(=O)NCCc2ccc(S(N)(=O)=O)cc2)c1C", "inhibition": "-6.64% (inactive)"}
{"molecule": "CN(C)[C@@H]1C(=O)C(C(N)=O)=C(O)[C@@]2(O)C(=O)C3=C(O)c4c(O)ccc(Cl)c4[C@@H](O)[C@H]3C[C@@H]12", "inhibition": "39.9% (active)"}
{"molecule": "CN(C)c1ccnc2sc3c(=O)n(-c4ccc(Cl)cc4)cnc3c12", "inhibition": "3.7% (inactive)"}
{"molecule": "CSc1c(SCc2ccccc2)cnn(Cc2ccccc2)c1=O", "inhibition": "48.3% (active)"}
{"molecule": "O=Cc1c(NCCc2cccc(F)c2)c2ccccc2[nH]c1=O", "inhibition": "0.14% (inactive)"}
{"molecule": "CSc1ccccc1OCc1cc(C(=O)N(C)CCc2c(C)n[nH]c2C)no1", "inhibition": "11.5% (inactive)"}
